Measured values as given in ChEMBL document CHEMBL3232832, “Derivatives of dibenzothiophene for positron emission tomography imaging of α7-nicotinic acetylcholine receptors” (J Med Chem, 2013).

Tests used:
Format in all cases: ADME, organism-based
Details in all cases: in vivo, 1.5 h; call rule not given here
[1] = Drug uptake in CD-1 mouse superior and inferior colliculus at 70 uCi, iv administered 10 mins post SSR180711 challenge measured after 90 mins
Method in brief: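 Male CD-1 mice given the selective α7 partial agonist as positive control, 2 mg/kg s.c. in saline:DMSO 5:1 (0.1 mL), 10 min before i.v. [18F]tracer (70 µCi, ~14000 mCi/µmol, 0.2 mL). Controls received vehicle. Brain regions dissected at 90 min and gamma-counted. %ID/g, mean ± SD, n=3; ANOVA.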

Cerebellum [2] = assay: Ratio of clearance in CD-1 mouse cerebellum to clearance in CD-1 mouse other brain tissues at 70 uCi, iv followed by compound washout after 90 mins by gamma-counting analysis
Method in brief: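 CD-1 mouse baseline biodistribution after i.v. [18F]radioligand (70 µCi, 8000–12000 mCi/µmol, in 0.2 mL saline), three mice per time point to 90 min. Regional gamma-counting gave %ID/g, and each region was expressed as a ratio to cerebellum.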

Cerebellum [3] = assay: Drug uptake in CD-1 mouse cerebellum at 70 uCi, iv administered 10 mins post spiperone challenge measured after 90 mins
Method in brief: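 Male CD-1 mice, n=3. Drug at 2 mg/kg s.c. in saline:DMSO 5:1, with vehicle controls. [18F] radiotracer (70 µCi, SA ~14000 mCi/µmol) given i.v. 10 min later. Regions harvested 90 min after tracer, gamma counted, expressed as %ID/g. Compared by single-factor ANOVA.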

With `O=S1(=O)c2cc(N3CCN4CCC3CC4)ccc2-c2cccc([18F])c21` the Drug uptake [1] was “Not Active”, the Ratio (Cerebellum [2]) was 10 and the Drug uptake (Cerebellum [3]) was “Active”.
